Assay results of several laboratories.
Each line is one published result; the experiments were not run side by side.
Target: Fibroblast growth factor receptor 2 (FGFR2, Homo sapiens, UniProt P21802)

CCCOc1ccc([C@@H]2[C@@H](C(=O)O)[C@H](c3ccc4c(c3)OCO4)CN2CC(=O)Nc2c(CC)cccc2CC)cc1  remaining binding (cell-free assay, competition with immobilised ligand; 1 µM): 100%
CN(C)c1ncc(F)c(-c2cnn3ncccc23)n1  remaining binding (binding; 1 µM): 100%
O=C(c1ccc(Nc2ncc(Cl)c(-c3cc4ccccc4s3)n2)cc1)N1CCC(N2CCCC2)CC1  remaining binding (binding, competition with immobilised ligand; 1 µM): 33%
CC(C)(C)c1ccc(-c2nc(CBr)nn2-c2cccc(O)c2)cc1  remaining binding (cell-free assay, competition with immobilised ligand; 10 µM): 95%
c1cnn2ncc(-c3ccnc(N4CCC45COC5)n3)c2c1  remaining binding (binding; 1 µM): 100%
CCC(=O)N[C@@H]1CC[C@H](C(=O)N(C)c2ccc(-c3nc4ccccc4o3)cc2)C1  remaining binding (cell-free assay, competition with immobilised ligand; 1 µM): 86%
COc1cnc(Nc2cccc(S(N)(=O)=O)c2)nc1N1CCN(c2ccccc2)C(=O)C1  remaining binding (binding, competition with immobilised ligand; 1 µM): 90%
C[C@@H]1CCN(c2nccc(-c3cnn4ncccc34)n2)C1  remaining binding (binding; 1 µM): 92%
FC(F)(F)Oc1cccc(-c2cnc3ccc(-c4ccncc4)nn23)c1  remaining binding (cell-free assay, competition with immobilised ligand; 5 µM): 81%
CCOCCn1cc(C(=O)Nc2ccc(-n3nc(-c4cccnc4)cc3C(F)(F)F)cn2)ccc1=O  remaining binding (cell-free assay, competition with immobilised ligand; 1 µM): 49%
CN(CCCC(F)(F)F)c1nccc(-c2cnn3ncccc23)n1  remaining binding (binding; 1 µM): 89%
c1cncc(-c2cccc(Nc3nccc(NC4CCCCC4)n3)c2)c1  remaining binding (binding, competition with immobilised ligand; 10 µM): 22%
C[C@@H]1CN(c2ccc3ncc(-c4ccc5[nH]nc(C6CC6)c5c4)n3n2)C[C@H](C)O1  remaining binding (binding, competition with immobilised ligand; 50 nM): 100%
COc1ccnn2ncc(-c3ccnc(N(C)C)n3)c12  remaining binding (binding; 1 µM): 100%
COc1ccc2cc(OCC3(C(=O)O)CN(C(=O)c4ccc(F)cc4)C3)ccc2c1  remaining binding (cell-free assay, competition with immobilised ligand; 1 µM): 100%
O=C(NCC1CCOCC1)c1n[nH]cc1NC(=O)c1c(F)cccc1F  remaining binding (binding, competition with immobilised ligand; 1 µM): 100%
N[C@@H]1CCN(c2nccc(-c3cnn4ncccc34)n2)C1  remaining binding (binding; 1 µM): 99%
C=CC(=O)N1CCC(C(=O)NCC(=O)N2CCN(c3nc(-c4cnc(N)nc4C(F)F)nc(N4CCOCC4)n3)CC2)CC1  remaining binding (binding, competition with immobilised ligand; 1 µM): 89%
C[C@H](c1ccc(F)cc1)N(Cc1cccc(C(=O)O)c1)C(=O)c1cnc2ccccc2c1  remaining binding (cell-free assay, competition with immobilised ligand; 1 µM): 74%
F[C@@H]1CCN(c2nccc(-c3cnn4ncccc34)n2)C1  remaining binding (binding; 1 µM): 100%
CN1CCN(c2cnc3c(C4CCN(C(=O)c5ccc(OC(F)(F)F)cc5N)CC4)ncnc3c2)CC1  remaining binding (cell-free assay, competition with immobilised ligand; 1 µM): 100%
O=C(NCCCN1CCOCC1)c1ccc(Nc2ncc(Cl)c(-c3ccc(Cl)s3)n2)cc1  remaining binding (binding, competition with immobilised ligand; 1 µM): 29%
CC(=O)c1c(NS(C)(=O)=O)c2cc(-c3ccc(Cl)cc3)c(-c3ccc(Cl)cc3Cl)nc2n(C)c1=O  remaining binding (cell-free assay, competition with immobilised ligand; 1 µM): 92%
N#Cc1ccccc1CSc1nnc2c(n1)[nH]c1ccccc12  remaining binding (binding, competition with immobilised ligand; 10 µM): 91%
Cn1nc(C(=O)NCc2ccc(C(=O)O)cc2)cc1-c1ccc2[nH]ccc2c1  remaining binding (cell-free assay, competition with immobilised ligand; 0.1 µM): 87%
O=C(c1ccc(Nc2ncc(Cl)c(-c3ccc(Cl)s3)n2)cc1)N1CCC(N2CCCC2)CC1  remaining binding (binding, competition with immobilised ligand; 1 µM): 4.4%
